ChEMBL document CHEMBL1142313, “Parallel synthesis of a series of potentially brain penetrant aminoalkyl benzoimidazoles” (Bioorg Med Chem, 2008)
Active and inactive are the calls of the source. No cut-off for these calls is given here.

How the values were obtained:
Format in all cases: functional, cell-based
[1] = molecular target: Neuronal acetylcholine receptor subunit alpha-7 (Rattus norvegicus, UniProt Q05941); experiment: Agonist activity at rat alpha-7 nAChR expressed in GH4C1-F7 cells assessed as effect on calcium influx by FLIPR
Neuronal acetylcholine receptor subunit alpha-7, sequence (Q05941 whole entry): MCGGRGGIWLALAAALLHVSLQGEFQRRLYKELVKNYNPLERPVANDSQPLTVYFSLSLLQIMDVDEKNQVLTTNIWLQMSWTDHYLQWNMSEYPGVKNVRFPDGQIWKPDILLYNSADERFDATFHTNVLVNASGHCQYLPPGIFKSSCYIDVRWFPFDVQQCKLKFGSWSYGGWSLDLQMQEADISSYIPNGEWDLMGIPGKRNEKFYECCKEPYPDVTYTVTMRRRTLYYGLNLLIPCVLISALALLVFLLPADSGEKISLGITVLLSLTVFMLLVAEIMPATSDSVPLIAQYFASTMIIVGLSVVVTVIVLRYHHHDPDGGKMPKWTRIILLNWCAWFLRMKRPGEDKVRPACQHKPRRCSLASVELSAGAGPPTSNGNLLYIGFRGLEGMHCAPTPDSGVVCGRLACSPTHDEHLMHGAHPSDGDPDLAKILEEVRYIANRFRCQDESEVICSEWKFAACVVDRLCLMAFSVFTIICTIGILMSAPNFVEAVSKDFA

[2] = molecular target: Neuronal acetylcholine receptor subunit alpha-7 (Rattus norvegicus) (UniProt Q05941); experiment: Reversal of agonist activity at rat alpha-7 nAChR expressed in GH4C1-F7 cells assessed as effect on calcium influx at 10 uM in presence of methyllycaconitine by FLIPR
Neuronal acetylcholine receptor subunit alpha-7 (Rattus norvegicus), sequence (Q05941 whole entry): as above
Procedure, shortened: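 GH4C1-F7 rat alpha7-nAChR cells loaded with Fluo-4/probenecid at 37 °C for 30 min, then washed in HBSS-20 mM Hepes with 2.5 mM probenecid, with or without MLA 1 µM. Compound added and Ca2+ fluorescence read by FLIPR, every second for 1 min then every 30 s for 10 min. Peak height taken as max-min. A signal lost in the presence of MLA marks alpha7 selectivity.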

[3] = molecular target: Neuronal acetylcholine receptor subunit alpha-7 (Rattus norvegicus) (UniProt Q05941); experiment: Agonist activity at rat alpha-7 nAChR expressed in GH4C1-F7 cells assessed as effect on calcium influx at 5 uM by FLIPR relative to nicotine
Procedure, shortened: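 GH4C1-F7 cells stably expressing rat alpha7 nAChR were seeded at 100,000/well on poly-D-lysine plates and loaded with Fluo-4 (with pluronic acid and probenecid) for 30 min at 37 °C.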

With CN(C)CCCn1c(COc2ccccc2)nc2ccccc21 the EC50 [1] was 2600 nM, the Activity [2] was “Active” and the Activity [3] was over 20%.

For CN1CCCC1CCn1c(Cc2ccc(Br)cc2)nc2ccccc21 (stereo unspecified), the EC50 [1] was 2700 nM, the Activity [2] was “Active” and the Activity [3] was over 20%.

With O=C(Nc1ccccc1F)OC1CN2CCC1CC2 (stereo unspecified) the EC50 [1] was 600 nM.

CN1[C@@H]2CC[C@H]1C[C@H](NC(=O)Nc1ccc(Br)cc1)C2 was tested, and the EC50 [1] was 200 nM.

In the case of Cc1ccc2nc(Cc3ccc(Br)cc3)n(CCCN(C)C)c2c1, the EC50 [1] is reported as 1700 nM, the Activity [2] is reported as “Active” and the Activity [3] is reported as over 20%.

With CN1CCN(CCCn2c(COc3cccc(Cl)c3)nc3ccccc32)CC1 the EC50 [1] was 10000 nM and the Activity [3] was over 20%.

In the case of CN(C)CCCn1c(Cc2ccc(Br)cc2)nc2ccccc21, the EC50 [1] is reported as 2600 nM, the Activity [2] is reported as “Active” and the Activity [3] is reported as over 20%.
